From ChEMBL document CHEMBL1212734, “In vitro pharmacodynamics of levofloxacin and other aerosolized antibiotics under multiple conditions relevant to chronic pulmonary infection in cystic fibrosis” (2010)
Values after ≈ are worked out from the molar mass of the structure shown.

What was measured:
Format in all cases: functional
[1] = tested on: Pseudomonas aeruginosa; experiment: Antibacterial activity against Pseudomonas aeruginosa PA876 assessed as time required for reduction of bacterial load to 3 log CFU/ml at 0.6 mg/ml up to 48 hrs by time-kill assay
Method in brief: (§1)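 Overnight cultures were diluted and grown at 37°C to OD600 ≈0.3, then set at 5 × 10^5–1 × 10^6 CFU/ml in 10 ml CAMHB. Drug was added at 0.2, 0.6 or 2.0 mg/ml, and cultures were shaken at 37°C. Samples taken at 0, 0.5, 1, 2, 4, 8 and 24 h were washed twice in CAMHB, diluted in saline and plated on Mueller-Hinton agar. Plates were incubated up to 48 h before colony counting.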

[2] = tested on: Pseudomonas aeruginosa; experiment: Antibacterial activity against Pseudomonas aeruginosa PA1054 by broth dilution method
Method in brief: (§2)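 Broth microdilution MIC per CLSI reference method; twofold serial dilutions in cation-adjusted Mueller-Hinton broth. […] Endpoint read by OD600 and confirmed visually.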

[3] = tested on: Pseudomonas aeruginosa; experiment: Antibacterial activity against Pseudomonas aeruginosa PA5026 assessed as time required for reduction of bacterial load to 3 log CFU/ml at 0.6 mg/ml up to 48 hrs by time-kill assay; method in brief: as §1
[4] = tested on: Pseudomonas aeruginosa; experiment: Antibacterial activity against Pseudomonas aeruginosa PA880 assessed as time required for reduction of bacterial load to 3 log CFU/ml at 0.6 mg/ml up to 48 hrs by time-kill assay; method in brief: as §1
[5] = tested on: Pseudomonas aeruginosa; experiment: Antibacterial activity against Pseudomonas aeruginosa by broth dilution method; method in brief: as §2
[6] = tested on: Pseudomonas aeruginosa; experiment: Antibacterial activity against Pseudomonas aeruginosa PA881 assessed as time required for reduction of bacterial load to 3 log CFU/ml at 0.2 mg/ml up to 48 hrs by time-kill assay; method in brief: as §1
[7] = tested on: Pseudomonas aeruginosa; experiment: Antibacterial activity against Pseudomonas aeruginosa PA1036 assessed as time required for reduction of bacterial load to 3 log CFU/ml at 0.2 mg/ml up to 48 hrs by time-kill assay; method in brief: as §1
[8] = tested on: Pseudomonas aeruginosa; experiment: Antibacterial activity against Pseudomonas aeruginosa ATCC 27853 assessed as time required for reduction of bacterial load to 3 log CFU/ml at 0.2 mg/ml up to 48 hrs by time-kill assay
[9] = tested on: Pseudomonas aeruginosa; experiment: Antibacterial activity against Pseudomonas aeruginosa ATCC 27853 assessed as inhibition of biofilm formation by microtiter plate reader assay
[10] = tested on: Pseudomonas aeruginosa; experiment: Antibacterial activity against Pseudomonas aeruginosa PA899 by broth dilution method; method in brief: as §2
[11] = tested on: Pseudomonas aeruginosa; experiment: Antibacterial activity against Pseudomonas aeruginosa PA861 assessed as time required for reduction of bacterial load to 3 log CFU/ml at 0.6 mg/ml up to 48 hrs by time-kill assay; method in brief: as §1
[12] = tested on: Pseudomonas aeruginosa; experiment: Antibacterial activity against Pseudomonas aeruginosa PA5026 by broth dilution method; method in brief: as §2
[13] = tested on: Pseudomonas aeruginosa; experiment: Antibacterial activity against Pseudomonas aeruginosa PA5026 assessed as time required for reduction of bacterial load to 3 log CFU/ml at 0.2 mg/ml up to 48 hrs by time-kill assay; method in brief: as §1
[14] = tested on: Pseudomonas aeruginosa; experiment: Antibacterial activity against Pseudomonas aeruginosa ATCC 27853 assessed as time required for reduction of bacterial load to 3 log CFU/ml at 0.6 mg/ml up to 48 hrs by time-kill assay
[15] = tested on: Pseudomonas aeruginosa; experiment: Antibacterial activity against Pseudomonas aeruginosa PA5020 assessed as time required for reduction of bacterial load to 3 log CFU/ml at 0.2 mg/ml up to 48 hrs by time-kill assay; method in brief: as §1
[16] = tested on: Stenotrophomonas maltophilia; experiment: Antibacterial activity against Stenotrophomonas maltophilia by broth dilution method
[17] = tested on: Pseudomonas aeruginosa; experiment: Antibacterial activity against Pseudomonas aeruginosa PA1022 assessed as time required for reduction of bacterial load to 3 log CFU/ml at 0.2 mg/ml up to 48 hrs by time-kill assay; method in brief: as §1
[18] = tested on: Pseudomonas aeruginosa; experiment: Antibacterial activity against Pseudomonas aeruginosa PA899 assessed as time required for reduction of bacterial load to 3 log CFU/ml at 0.6 mg/ml up to 48 hrs by time-kill assay; method in brief: as §1
[19] = tested on: Pseudomonas aeruginosa; experiment: Antibacterial activity against Pseudomonas aeruginosa PA881 assessed as time required for reduction of bacterial load to 3 log CFU/ml at 0.6 mg/ml up to 48 hrs by time-kill assay; method in brief: as §1
[20] = tested on: Pseudomonas aeruginosa; experiment: Antibacterial activity against Pseudomonas aeruginosa PA880 assessed as time required for reduction of bacterial load to 3 log CFU/ml at 0.2 mg/ml up to 48 hrs by time-kill assay; method in brief: as §1
[21] = tested on: Pseudomonas aeruginosa; experiment: Antibacterial activity against Pseudomonas aeruginosa PA5043 assessed as inhibition of biofilm formation by microtiter plate reader assay
Method in brief: (§3)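 Biofilms of cystic fibrosis P. aeruginosa isolates were grown and tested by a previously described method. The endpoint was the biofilm inhibitory concentration, the drug level that prevents biofilm cell growth, compared against planktonic broth-microdilution MICs.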

[22] = tested on: Staphylococcus aureus; experiment: Antibacterial activity against methicillin-sensitive Staphylococcus aureus by broth dilution method
[23] = tested on: Pseudomonas aeruginosa; experiment: Antibacterial activity against Pseudomonas aeruginosa PA1036 assessed as time required for reduction of bacterial load to 3 log CFU/ml at 0.6 mg/ml up to 48 hrs by time-kill assay; method in brief: as §1
[24] = tested on: Pseudomonas aeruginosa; experiment: Antibacterial activity against Pseudomonas aeruginosa ATCC 27853 assessed as time required for reduction of bacterial load to 3 log CFU/ml at 2 mg/ml up to 48 hrs by time-kill assay
[25] = tested on: Achromobacter xylosoxidans; experiment: Antibacterial activity against Alcaligenes xylosoxidans by broth dilution method
[26] = tested on: Pseudomonas aeruginosa; experiment: Antibacterial activity against Pseudomonas aeruginosa PA1042 assessed as time required for reduction of bacterial load to 3 log CFU/ml at 2 mg/ml up to 48 hrs by time-kill assay; method in brief: as §1
[27] = tested on: Pseudomonas aeruginosa; experiment: Antibacterial activity against Pseudomonas aeruginosa PA876 by broth dilution method; method in brief: as §2
[28] = tested on: Pseudomonas aeruginosa; experiment: Antibacterial activity against Pseudomonas aeruginosa PA899 assessed as time required for reduction of bacterial load to 3 log CFU/ml at 2 mg/ml up to 48 hrs by time-kill assay; method in brief: as §1
[29] = tested on: Pseudomonas aeruginosa; experiment: Antibacterial activity against Pseudomonas aeruginosa PA1036 assessed as time required for reduction of bacterial load to 3 log CFU/ml at 2 mg/ml up to 48 hrs by time-kill assay; method in brief: as §1
[30] = tested on: Pseudomonas aeruginosa; experiment: Antibacterial activity against Pseudomonas aeruginosa PA881 assessed as time required for reduction of bacterial load to 3 log CFU/ml at 2 mg/ml up to 48 hrs by time-kill assay; method in brief: as §1
[31] = tested on: Pseudomonas aeruginosa; experiment: Antibacterial activity against Pseudomonas aeruginosa PA876 assessed as time required for reduction of bacterial load to 3 log CFU/ml at 2 mg/ml up to 48 hrs by time-kill assay; method in brief: as §1
[32] = tested on: Pseudomonas aeruginosa; experiment: Antibacterial activity against Pseudomonas aeruginosa PA1054 assessed as inhibition of biofilm formation by microtiter plate reader assay; details: for MIC: Pseudomonas aeruginosa, PA1054; method in brief: as §3
[33] = tested on: Pseudomonas aeruginosa; experiment: Antibacterial activity against Pseudomonas aeruginosa PA1054 assessed as time required for reduction of bacterial load to 3 log CFU/ml at 2 mg/ml up to 48 hrs by time-kill assay; method in brief: as §1
[34] = tested on: Pseudomonas aeruginosa; experiment: Antibacterial activity against Pseudomonas aeruginosa PA1042 assessed as time required for reduction of bacterial load to 3 log CFU/ml at 0.2 mg/ml up to 48 hrs by time-kill assay; method in brief: as §1

| Compound | Time [1] | MIC [2] [µg/mL] | Time [3] | Time [4] | MIC50 [5] [µg/mL] | MIC90 [5] [µg/mL] | Time [6] | Time [7] | Time [8] | BBC [9] [µg/mL] | MIC [10] [µg/mL] | Time [11] | MIC [12] [µg/mL] | Time [13] | Time [14] | Time [15] [h] | MIC50 [16] [µg/mL] | MIC90 [16] [µg/mL] | Time [17] | Time [18] | other results |
| --- | --- | --- | --- | --- | --- | --- | --- | --- | --- | --- | --- | --- | --- | --- | --- | --- | --- | --- | --- | --- | --- |
| C[C@H]1[C@H](NC(=O)/C(=N\OC(C)(C)C(=O)O)c2csc(N)n2)C(=O)N1S(=O)(=O)O [AZTREONAM] | >24 h | 8 (≈ 18.4 µM) | >24 h | 4 h | 4 (≈ 9.19 µM) | 128 (≈ 294 µM) | 8 h | >24 h | 24 h | >256 | 8 (≈ 18.4 µM) | >24 h | > 128 | >24 h | 24 h | >24 | > 128 | > 128 | >24 h | 24 h | Time [19]: 8 h; Time [20]: 4 h; BBC [21]: >64 µg/mL; MIC50 [22]: > 128 µg/mL; MIC90 [22]: > 128 µg/mL; Time [23]: 24 h; Time [24]: 24 h; MIC50 [25]: 64 µg/mL (≈ 147 µM); MIC90 [25]: > 128 µg/mL; Time [26]: 2 h; MIC90 [27]: > 128 µg/mL; Time [28]: 24 h; Time [29]: 24 h; Time [30]: 8 h; Time [31]: >24 h; BBC [32]: >64 µg/mL; MIC [32]: 4 µg/mL (≈ 9.19 µM); Time [33]: 24 h; Time [34]: 8 h |
| C[C@H]1COc2c(N3CCN(C)CC3)c(F)cc3c(=O)c(C(=O)O)cn1c23.C[C@H]1COc2c(N3CCN(C)CC3)c(F)cc3c(=O)c(C(=O)O)cn1c23.O [LEVOFLOXACIN] | <=0.5 hr | 0.5 | <=0.5 hr | <=0.5 hr | 2 | 8 | <=0.5 hr | <=0.5 hr | <=0.5 hr | 2 | 0.5 | <=0.5 hr | 8 | <=0.5 hr | <=0.5 hr | 4 | 2 | 8 | <=0.5 hr | <=0.5 hr | Time [19]: <=0.5 hr; Time [20]: <=0.5 hr; BBC [21]: 1 µg/mL; MIC50 [22]: 0.125 µg/mL; MIC90 [22]: 0.25 µg/mL; Time [23]: <=0.5 hr; Time [24]: <=0.5 hr; MIC50 [25]: 4 µg/mL; MIC90 [25]: 16 µg/mL; Time [26]: <=0.5 hr; MIC90 [27]: 8 µg/mL; Time [28]: <=0.5 hr; Time [29]: <=0.5 hr; Time [30]: <=0.5 hr; Time [31]: <=0.5 hr; BBC [32]: 1 µg/mL; Time [33]: <=0.5 hr; Time [34]: <=0.5 hr |
| NC[C@H]1O[C@H](O[C@H]2[C@H](O)[C@@H](O[C@H]3O[C@H](CO)[C@@H](O)[C@H](N)[C@H]3O)[C@H](N)C[C@@H]2N)[C@H](N)C[C@@H]1O [TOBRAMYCIN] | 4 h | 0.25 (≈ 0.535 µM) | 1 h | <=0.5 hr | 2 (≈ 4.28 µM) | > 32 | <=0.5 hr | <=0.5 hr | <=0.5 hr | 1 | 0.25 (≈ 0.535 µM) | 8 h | 32 (≈ 68.4 µM) | 2 h | <=0.5 hr | 4 | > 32 | > 32 | 4 h | <=0.5 hr | Time [19]: <=0.5 hr; Time [20]: <=0.5 hr; BBC [21]: 8 µg/mL; MIC50 [22]: 0.125 µg/mL (≈ 0.267 µM); MIC90 [22]: 32 µg/mL (≈ 68.4 µM); Time [23]: <=0.5 hr; Time [24]: <=0.5 hr; MIC50 [25]: > 32 µg/mL; MIC90 [25]: > 32 µg/mL; Time [26]: <=0.5 hr; MIC90 [27]: 32 µg/mL (≈ 68.4 µM); Time [28]: <=0.5 hr; Time [29]: <=0.5 hr; Time [30]: <=0.5 hr; Time [31]: 4 h; BBC [32]: 1 µg/mL; MIC [32]: 1 µg/mL (≈ 2.14 µM); Time [33]: <=0.5 hr; Time [34]: 1 h |
